A selection: hits, their analogues and other compounds. The true share with any hit is near 2.8%.
T cruzi repl – T. cruzi replication inhibition. T. cruzi beta-gal in NIH3T3, luminescence, 90 h. inhibition, % (concentration not given with the values). 300,000 tested, 1.4% active. AID 1885;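 active = mean inhibition across valid replicates above about 55%, limit read from the data; inconclusive = mean below that limit but half or more replicates reach it; inactive = mean below it, under half of replicates reach it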;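 note: signal also drops with host cell toxicity which is not excluded here; higher percent means less beta-gal luminescence so fewer parasites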
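Read-out: Parasite load inhibition, % | Test system: Mouse NIH/3T3 fibroblasts infected with β-gal-expressing T. cruzi Tulahuen C4 | Amount: 5,000 cells/well | Medium: DMEM, 2% fetal bovine serum | Signal: GalScreen β-gal luminescence, detergent lysis, 60 min | Timing: 3 h attach, ≥90 h co-culture | Also added: Tulahuen C4 trypomastigotes, 5000/well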
p-CIP stab down – lowers stability of the mouse p/CIP coactivator protein. decrease of EGFP signal, % at 10 µM. Q05BA5. 290,000 tested, 0.01% active. AID 1984. F442A p/CIP-EGFP cells, EGFP fluorescence, 16 h;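 active = EGFP signal decrease of at least 30% at 10 µM or well 3 SD below plate mean, unless failing retest; inactive = the rest, including hits failing retest or dose response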
PP1 inh – PP1-alpha (human) inhibition in PP5 counter-screen; P62136; inhibition, % at 6.7 µM; 320,000 tested, 0.9% active; purified PP1alpha, OMFP fluorescence;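 active = inhibition above the mean inhibition of all tested compounds plus 3 SD, computed separately for each screening campaign, cut at about 15% in these data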
UBC13 inh – human UBC13 polyubiquitination inhibition | AID 485273 | UBC13 polyubiquitin chain formation, TR-FRET | inhibition, % at 20 µM | 330,000 tested, 0.47% active; in the data active = inhibition above about 45%, passing the limit was not always enough; inconclusive = no clear call, values can overlap the other calls
AI-2 QS mod – modulates the Vibrio harveyi AI-2 quorum sensing system; 300,000 tested, 0.4% active; Vibrio harveyi JMH597 AI-2 luminescence/OD600 ratio, 9 h; hits give low values; strain lacks LuxN and CqsS sensors; 0 = neutral-control median; activity change, % at 7.5 µM; AID 2094; in the data active = activity change below about -75%, passing the limit was not always enough; inconclusive = no clear call, values can overlap the other calls;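 note: luminescence divided by OD600 gain over 9 h not by final OD600 alone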
A number is an active result; . = inactive; ? = inconclusive; / = no result given.

SMILES | T cruzi repl | p-CIP stab down | PP1 inh | UBC13 inh | AI-2 QS mod
CCCCCn1c(N)c(C(=O)NCc2cccs2)c2nc3ccccc3nc21 | . | . | . | . | .
Nc1c(C(=O)NCCCc2ccccc2)c2nc3ccccc3nc2n1Cc1cccs1 | 57.8 | . | . | . | .
Cc1ccc(N=Cc2c(O)n(C)c(=O)n(C)c2=O)cc1 | . | . | . | . | .
O=C(Nc1ccccc1)c1c(O)[nH]c(=S)[nH]c1=O | . | / | 16.0 | . | .
Cc1ccc(N2C(=O)NC(=O)/C(=C\c3ccc([N+](=O)[O-])o3)C2=O)cc1 | . | . | . | . | .
Nc1ncnc2c1ccn2[C@@H]1O[C@H](CO)[C@@H](O)[C@H]1O | 85.6 | / | . | . | .
CN(C)CC#CCC(O)(c1ccccc1)C1CCCC1 (configuration not stated) | 66.9 | . | . | . | .
Cc1ccc(C(c2nnnn2Cc2ccccc2)N2CC=C(c3ccc(F)cc3)CC2)cc1 (configuration not stated) | 65.5 | . | . | . | .
O=[N+]([O-])c1ccc(NC2CCN(Cc3ccccc3)CC2)c2ccncc12 | 60.0 | . | . | . | .
CCCCn1c(N)c(C(=O)NCc2cccs2)c2nc3ccccc3nc21 | 54.9 | . | . | . | .
CCCn1ncc(CN2CCCC(C(=O)c3cccc(OC)c3)C2)c1C (configuration not stated) | 68.0 | . | . | . | .
c1ccc(-c2ccc(-c3n(-c4ccccn4)c4ccccc4[n+]3-c3ccccn3)cc2)cc1 | 59.9 | . | / | / | .
Cc1c(C(=O)c2cccc3ccccc23)c2cccc3c2n1[C@H](CN1CCOCC1)CO3 | 72.3 | / | . | . | .
CN1CCN(c2ccc([N+](=O)[O-])c(N3CCCCC3)c2)CC1 | 79.5 | . | . | . | .
Fc1ccc(Cn2nnnc2C(c2ccc(Cl)cc2)N2CC=C(c3ccc(F)cc3)CC2)cc1 (configuration not stated) | 69.0 | . | . | . | .
NC(Cc1cc(O)c(O)cc1O)C(=O)O (configuration not stated) | / | / | 68.5 | ? | /
COC12C(COC(N)=O)C3=C(C(=O)C(C)=C(N)C3=O)N1CC1C2N1C (configuration not stated) | 57.9 | . | . | . | .
CSc1nnc(C2CCNCC2)n1C | . | . | . | . | .
O=[N+]([O-])c1ccc(-[n+]2c(-c3ccccc3)cc(-c3ccccc3)cc2-c2ccccc2)cc1 | 56.7 | . | . | . | .
O=C(Nc1cccc(Br)c1)c1c(O)c2c(n(Cc3ccccc3)c1=O)CCCC2 | . | . | . | . | .
CCCn1c(C)c(C(=O)c2cccc3ccccc23)c2ccccc21 | / | / | . | . | /
COc1ccc(CCNCc2ccc(SC)cc2)cc1 | 60.5 | . | . | . | .
CCC1(OC(=O)CN)C(=O)OCc2c1cc1n(c2=O)Cc2cc3ccccc3nc2-1 (configuration not stated) | 60.9 | . | . | / | .
O=[N+]([O-])c1ccccc1-c1cc(-c2ccccc2)cc(-c2ccccc2)[n+]1Cc1ccccc1Cl | 56.2 | / | . | . | .
O=c1c2ccccc2nc(-c2ccc(-c3ccccc3)cc2)n1-c1ccncc1 | 83.9 | . | . | . | .
SMILES | T cruzi repl | p-CIP stab down | PP1 inh | UBC13 inh | AI-2 QS mod
COc1cccc(-n2c(CN3CCN(C)CC3)nc3ccc([N+](=O)[O-])cc3c2=O)c1 | . | . | . | . | .
Cn1c(O)c(C=NC2CCN(Cc3ccccc3)CC2)c(=O)[nH]c1=O | . | . | . | . | .
O=c1[nH]c(=O)n(C2CCCCCC2)c(O)c1C=NC1CCN(Cc2ccccc2)CC1 | 65.0 | . | . | . | .
CC1CCN(CC#CCOc2ccc(Cl)cc2)CC1 | . | . | . | . | .
CC[C@@]1(O)C(=O)OCc2c1cc1n(c2=O)Cc2cc3ccccc3nc2-1 | 55.6 | . | . | / | .
O=C(CN1CCOCC1)c1cccc2ccccc12 | . | . | . | . | .
Cc1ccc(/C=C2/Sc3ccc(C(=O)N4CCC5(CC4)OCCO5)cc3NC2=O)cc1 | . | . | . | . | .
Cc1ccc(Cn2cc(C=O)c(-c3ccc(C)cc3)n2)cc1 | . | . | . | . | .
CC(NCc1ccc(Cl)c(Cl)c1)C(O)c1ccccc1 (configuration not stated) | . | . | . | . | .
Cc1ccc2c(c1)C(c1ccccc1)=NCC(=O)N2C | . | / | . | . | .
CC1CC(OP(O)(=S)c2ccc(N(C)C)cc2NC(=O)c2cccs2)CC(C)(C)C1 (configuration not stated) | . | . | . | . | .
CCCn1cc(CN2CCCC(C(=O)c3cccc(OC)c3)C2)c(C)n1 (configuration not stated) | . | . | . | . | .
CCOCCCn1c(N)c(C(=O)Nc2sc3c(c2C(=O)OC)CCCC3)c2nc3ccccc3nc21 | . | . | . | . | .
CCN1/C(=C\C=C\C2=[N+](CC)c3ccccc3C2(C)C)C(C)(C)c2ccccc21 | 54.8 | . | . | . | .
CN[C@@H]1C[C@@H](c2ccc(Cl)c(Cl)c2)c2ccccc21 | . | . | . | 46.3 | .
O=C(c1c[nH]cc1-c1ccccc1)c1cccc2ccccc12 | 57.9 | . | . | . | .
FC(F)(F)c1ccc(CNCCc2ccc3c(c2)OCO3)cc1 | 55.3 | . | . | . | .
Cc1nc2cc([N+](=O)[O-])ccc2c(=O)n1-c1ccccc1[N+](=O)[O-] | 59.3 | . | . | . | .
CCOC(=O)c1c(NC(=O)c2c(N)n(CCCOC)c3nc4ccccc4nc23)sc2c1CCCC2 | 64.0 | . | . | . | .
CCCOC(=O)c1c(N)n(Cc2cccs2)c2nc3ccccc3nc12 | . | . | . | . | .
COc1cccc(CNCCc2ccc(F)cc2)c1 | . | . | . | . | .
Cc1nc2cc([N+](=O)[O-])ccc2c(=O)n1-c1ccc(Br)cc1 | . | . | . | . | .
O=S(=O)(c1ccc(F)cc1)N1CCCCC1c1cccnc1 (configuration not stated) | . | . | . | . | .
CCN(CC)C(=O)c1ccc(NC(=O)CN2CCc3cc(OC)c(OC)cc3C2)cc1 | . | . | . | . | .
O=S(=O)(c1ccc(Cl)cc1)N1CCCCC1c1cccnc1 (configuration not stated) | 71.0 | . | . | . | .
CCn1cc(CN2CCCC(C(=O)c3cccc(OC)c3)C2)c(C)n1 (configuration not stated) | 58.4 | . | . | . | .
COc1cc(/C=C(/C)[N+](=O)[O-])ccc1OCc1ccccc1Cl | 61.4 | . | . | . | .
Clc1cc(I)cc(Cl)c1NC1=NCCN1 | . | / | . | . | .
CC1=C2[C@H]3OC(=O)[C@@H](C)[C@@H]3CC[C@@]2(C)C=CC1=O | / | / | . | . | /
Fc1ccc(C2=CCN(C(c3ccc(Cl)cc3)c3nnnn3Cc3ccccc3)CC2)cc1 (configuration not stated) | . | . | . | . | .
